Assay results taken from publication PMC8717589 (ACS Omega, 2021).
pIC50: −log10 of the molar value. Where two headings read alike, the source gives them in different places.

Tests used:
THP-1 cells = experiment: Cytotoxicity assay; type: cell-based, human; settings: for THP-1 selectivity index (CC50/IC50): IC50 on L. infantum MHOM/TN/80/IPT1, CC50 72 h
How it was run: (§1)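 THP-1 (RPMI-1640, 10% FBS; 5 × 10^6 cells/mL) were PMA-differentiated (20 ng/mL, 48 h). DH82 (EMEM, 15% FBS; 2 × 10^5/well) were attached overnight. Both were exposed 72 h at 37 °C to 2, 10, 20, 80 and 200 μM, with DMSO control, in duplicate. Read-out was MTS/PMS A492, with % inhibition at 200 μM.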

Cytotoxicity assay [1] = type: cell-based, human; settings: human, PMA-differentiated THP-1 cells (macrophage-like)
How it was run: as §1

Cytotoxicity assay [2] = type: cell-based, canine; settings: dog, DH82 cells
How it was run: as §1

DH82 cells = experiment: Cytotoxicity assay; type: cell-based, canine; settings: IC50 on L. infantum MHOM/TN/80/IPT1; CC50 72 h
How it was run: as §1

[3] = test system: L. infantum MHOM/TN/80/IPT1 promastigotes; experiment: L. infantum promastigotes viability assay; type: cell-based, Leishmania infantum; settings: 72 h; for inhibition at 20 µM: read-out: Percentage of inhibition at 20 μM, L. infantum MHOM/TN/80/IPT1
How it was run: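 Late log/stationary promastigotes were seeded in RPMI-PY at 2.5 × 10^6/mL. They were treated 72 h at 26 °C with 1:2 or 2:3 dilutions from 20 to 0.31 μM, with DMSO vehicle control, in duplicate. MTS/PMS was added at 26 °C until formazan formed, then A492 was read. Growth inhibition is relative to DMSO. IC50 from a normalized-response nonlinear fit with unconstrained Hill slope. Mean and 95% CI, ≥3 independent experiments.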

[4] = Leishmania infantum, read-out: L. infantum MHOM/TN/80/IPT1 IC50 (95% CI), promastigotes, 72 h, MTS

## CCCCCCCCCCCCCCCCOP(=O)([O-])OCC[N+](C)(C)C [Milt, miltefosine, reference compound]
THP-1 cells
  THP-1 selectivity index (CC50/IC50): 9.8
Cytotoxicity assay [1]
  CC50 at 72 h: 27.8 µM
Cytotoxicity assay [2]
  CC50 at 72 h: 95.9 µM
DH82 cells
  DH82 selectivity index (CC50/IC50): 33.6
[3]; [4]
  pIC50: 5.54

## COC(=O)c1c(C)ncn1CC(c1cn(C)c2ccccc12)c1cn(C)c2ccccc12 [2e]
THP-1 cells
  THP-1 selectivity index (CC50/IC50): 11.3
Cytotoxicity assay [1]
  CC50 at 72 h: 55.4 µM
Cytotoxicity assay [2]
  CC50 at 72 h: 24.3 µM
DH82 cells
  DH82 selectivity index (CC50/IC50): 5.0
[3]; [4]
  pIC50: 5.31

## COC(=O)c1c(C)ncn1CC(c1c[nH]c2ccccc12)c1c[nH]c2ccccc12 [2a]
THP-1 cells
  THP-1 selectivity index (CC50/IC50): 3.8
Cytotoxicity assay [1]
  CC50 at 72 h: 37.9 µM
Cytotoxicity assay [2]
  CC50 at 72 h: 35.3 µM
DH82 cells
  DH82 selectivity index (CC50/IC50): 3.5
[3]; [4]
  pIC50: 5.00

## Cc1cn(CC(c2cn(C)c3ccccc23)c2cn(C)c3ccccc23)nn1 [3b]
THP-1 cells; Homo sapiens, THP-1, 72 h, read-out: Percentage of inhibition at 200 μM, THP-1
  inhibition at 200 µM: 33%
THP-1 cells
  THP-1 selectivity index (CC50/IC50): >25
Cytotoxicity assay [1]
  CC50 at 72 h: > 200 µM
Cytotoxicity assay [2]
  CC50 at 72 h: 31.9 µM
DH82 cells
  DH82 selectivity index (CC50/IC50): 3.9
[3]; [4]
  pIC50: > 5.10
[3]; read-out: L. infantum MHOM/TN/80/IPT1 IC50 (95% CI), promastigotes, MTS
  pIC50: 5.09

## CCOC(=O)c1cn(CC(c2cn(C)c3ccc(C)cc23)c2cn(C)c3ccc(C)cc23)c(C)c1C(=O)OC [1c]
[3]; [4]
  pIC50: < 4.70
[3]; Leishmania infantum
  inhibition at 20 µM: 43%

## CCOC(=O)c1c(C(=O)OC)cn(CC(c2cn(C)c3cc(Br)ccc23)c2cn(C)c3cc(Br)ccc23)c1C [1d]
[3]; [4]
  pIC50: < 4.70
[3]; Leishmania infantum
  inhibition at 20 µM: 11%

## C[C@@H]1[C@H](O)[C@@H](C)/C=C/C=C/C=C/C=C/C=C/C=C/C=C/[C@H](O[C@@H]2O[C@H](C)[C@@H](O)[C@H](N)[C@@H]2O)C[C@@H]2O[C@](O)(C[C@@H](O)C[C@@H](O)[C@H](O)CC[C@@H](O)C[C@@H](O)CC(=O)O[C@H]1C)C[C@H](O)[C@H]2C(=O)O [Amph B, amphotericin B, reference compound]
THP-1 cells
  THP-1 selectivity index (CC50/IC50): 45.8
Cytotoxicity assay [1]
  CC50 at 72 h: 2.8 µM
Cytotoxicity assay [2]
  CC50 at 72 h: > 200 µM
DH82 cells
  DH82 selectivity index (CC50/IC50): >3333
[3]; [4]
  pIC50: 7.19

## CCOC(=O)c1c(C)ncn1CC(c1cn(C)c2ccc([N+](=O)[O-])cc12)c1cn(C)c2ccc([N+](=O)[O-])cc12 [2f]
THP-1 cells
  THP-1 selectivity index (CC50/IC50): 7.2
Cytotoxicity assay [1]
  CC50 at 72 h: 35.1 µM
Cytotoxicity assay [2]
  CC50 at 72 h: > 200 µM
DH82 cells
  DH82 selectivity index (CC50/IC50): >41
[3]; [4]
  pIC50: 5.31

## COC(=O)c1c(C)ncn1CC(c1c[nH]c2ccc(C)cc12)c1c[nH]c2ccc(C)cc12 [2b]
THP-1 cells
  THP-1 selectivity index (CC50/IC50): 3.5
Cytotoxicity assay [1]
  CC50 at 72 h: 26.9 µM
Cytotoxicity assay [2]
  CC50 at 72 h: 24.8 µM
DH82 cells
  DH82 selectivity index (CC50/IC50): 3.2
[3]; [4]
  pIC50: 5.11

## N=C(N)c1ccc(OCCCCCOc2ccc(C(=N)N)cc2)cc1 [Pent, pentamidine, reference compound]
Cytotoxicity assay [1]
  CC50 at 72 h: 103 µM
Cytotoxicity assay [2]
  CC50 at 72 h: 10.6 µM
[3]; [4]
  pIC50: 5.59

## CCc1ncn(CC(c2c[nH]c3ccc(C)cc23)c2c[nH]c3ccc(C)cc23)c1C(=O)OC [2c]
THP-1 cells
  THP-1 selectivity index (CC50/IC50): 3.8
Cytotoxicity assay [1]
  CC50 at 72 h: 38.6 µM
Cytotoxicity assay [2]
  CC50 at 72 h: 23.5 µM
DH82 cells
  DH82 selectivity index (CC50/IC50): 2.3
[3]; [4]
  pIC50: 5.00

## COC(=O)c1c(C)ncn1CC(c1c[nH]c2cc(Br)ccc12)c1c[nH]c2cc(Br)ccc12 [2d]
THP-1 cells
  THP-1 selectivity index (CC50/IC50): 1.8
Cytotoxicity assay [1]
  CC50 at 72 h: 15.4 µM
Cytotoxicity assay [2]
  CC50 at 72 h: 18.9 µM
DH82 cells
  DH82 selectivity index (CC50/IC50): 2.2
[3]; [4]
  pIC50: 5.07

## Cc1cn(CC(c2c[nH]c3ccccc23)c2c[nH]c3ccccc23)nn1 [3a]
[3]; [4]
  pIC50: < 4.70
[3]; Leishmania infantum
  inhibition at 20 µM: 22%

## c1ccc2c(Cc3c[nH]c4ccccc34)c[nH]c2c1 [DIM, 3,3′-diindolylmethane, reference compound]
[3]; [4]
  pIC50: < 4.70
[3]; Leishmania infantum
  inhibition at 20 µM: 10%
